Measurements as given in ChEMBL document CHEMBL2046373, “Discovery of a potent thiadiazole class of histamine h3 receptor antagonist for the treatment of diabetes” (ACS Med Chem Lett, 2012).

Assays:
[1] = biological target: Histamine H3 receptor (Homo sapiens, UniProt Q9Y5N1); test: Displacement of [3H]-N-alpha-methylhistamine from human recombinant histamine H3 receptor after 30 mins by scintillation counting
[2] = biological target: Histamine H3 receptor (Mus musculus, UniProt P58406); test: Displacement of [3H]-N-alpha-methylhistamine from mouse recombinant histamine H3 receptor after 30 mins by scintillation counting
[3] = system: Mus musculus; test: Ex vivo receptor occupancy of histamine H3 receptor in ICR mouse brain cortex using [3H]- N-alpha-Methylhistamine at 30 mg/kg, po after 30 mins by scintillation counting; assay type: functional
[4] = biological target: hERG (KCNH2) (Homo sapiens, UniProt Q12809); test: Inhibition of human ERG at 10 uM by high-throughput rubidium efflux assay
[5] = Cmax in ICR mouse plasma at 30 mg/kg, po after 4 hrs; assay type: ADME, organism-based; set-up: dose 30 mg/kg, route oral
How it was run: (§1)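 ICR mice were given a single 30 mg/kg oral dose. Total brain and plasma concentrations were measured 4 h later, and the brain/plasma ratio was taken from these levels.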

[6] = biological target: T1, Cytochrome P450 2C9 (Homo sapiens, UniProt P11712); test: Inhibition of CYP2C9 under co-incubation conditions; assay type: ADME; conditions: read-out: INH
[7] = biological target: T1, Cytochrome P450 2C9; test: Inhibition of CYP2C9 under preincubation conditions; assay type: ADME; conditions: read-out: INH
[8] = biological target: T2, Cytochrome P450 3A4 (Homo sapiens, UniProt P08684); test: Inhibition of CYP3A4 under co-incubation conditions; assay type: ADME; conditions: read-out: INH
[9] = biological target: T3, Cytochrome P450 2D6 (Homo sapiens, UniProt P10635); test: Inhibition of CYP2D6 under co-incubation conditions; assay type: ADME; conditions: read-out: INH
[10] = Drug level in ICR mouse brain at 30 mg/kg, po after 4 hrs; assay type: ADME, organism-based; set-up: dose 30 mg/kg, route oral; conditions: read-out: Drug uptake; how it was run: as §1
[11] = biological target: T3, Cytochrome P450 2D6; test: Inhibition of CYP2D6 under preincubation conditions; assay type: ADME
[12] = biological target: T2, Cytochrome P450 3A4; test: Inhibition of CYP3A4 under preincubation conditions; assay type: ADME; conditions: read-out: INH
[13] = AUC (0 to 6 hrs) in rat at 10 mg/kg, po; assay type: ADME, organism-based; set-up: time < 6 hr, dose 10 mg/kg, route oral; conditions: plasma
[14] = system: Mus musculus; test: Antihyperglycemic activity in po dosed STZ-induced type 2 diabetic model of ICR mouse assessed as reduction of HbA1c level administered qd for 12 days; assay type: functional, organism-based
How it was run: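 STZ diet-induced obese type 2 diabetic mice were dosed orally once daily for 12 days at 10 and 30 mg/kg. The end point was change in glycated hemoglobin (HbA1c), compared with vehicle (0) controls.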

[15] = system: Mus musculus; test: Antihyperglycemic activity in STZ-induced type 2 diabetic model of ICR mouse assessed as reduction of non-fasting blood glucose level at 30 mg/kg, po qd for 2 days; assay type: functional
How it was run: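 Streptozotocin-diabetic ICR mice (STZ 80 mg/kg ip; blood glucose 250–500 mg/dL) received oral dosing at 30 mg/kg once daily. Non-fasting glucose was read daily before each dose. Data are mean ± SEM, n = 12/group, compared with vehicle (0) controls.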

[16] = Ratio of drug level in brain to plasma in ICR mouse; assay type: ADME; conditions: read-out: BPR; how it was run: as §1

T2 sequence (P08684 whole entry): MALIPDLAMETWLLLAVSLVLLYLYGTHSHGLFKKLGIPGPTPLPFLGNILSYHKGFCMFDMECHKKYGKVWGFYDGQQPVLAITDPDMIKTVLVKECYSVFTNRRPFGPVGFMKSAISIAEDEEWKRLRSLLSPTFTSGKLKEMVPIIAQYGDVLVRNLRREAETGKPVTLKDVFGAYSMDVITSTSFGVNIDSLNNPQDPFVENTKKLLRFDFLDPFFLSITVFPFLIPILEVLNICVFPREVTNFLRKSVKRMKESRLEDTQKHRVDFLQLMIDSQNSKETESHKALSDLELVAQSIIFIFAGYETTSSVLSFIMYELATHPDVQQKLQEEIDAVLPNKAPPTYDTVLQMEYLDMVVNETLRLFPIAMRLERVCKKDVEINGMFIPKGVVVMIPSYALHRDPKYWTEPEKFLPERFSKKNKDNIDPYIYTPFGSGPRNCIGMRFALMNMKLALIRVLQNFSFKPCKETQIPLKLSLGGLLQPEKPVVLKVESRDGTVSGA
Sequence of hERG (KCNH2) (Q12809 whole entry): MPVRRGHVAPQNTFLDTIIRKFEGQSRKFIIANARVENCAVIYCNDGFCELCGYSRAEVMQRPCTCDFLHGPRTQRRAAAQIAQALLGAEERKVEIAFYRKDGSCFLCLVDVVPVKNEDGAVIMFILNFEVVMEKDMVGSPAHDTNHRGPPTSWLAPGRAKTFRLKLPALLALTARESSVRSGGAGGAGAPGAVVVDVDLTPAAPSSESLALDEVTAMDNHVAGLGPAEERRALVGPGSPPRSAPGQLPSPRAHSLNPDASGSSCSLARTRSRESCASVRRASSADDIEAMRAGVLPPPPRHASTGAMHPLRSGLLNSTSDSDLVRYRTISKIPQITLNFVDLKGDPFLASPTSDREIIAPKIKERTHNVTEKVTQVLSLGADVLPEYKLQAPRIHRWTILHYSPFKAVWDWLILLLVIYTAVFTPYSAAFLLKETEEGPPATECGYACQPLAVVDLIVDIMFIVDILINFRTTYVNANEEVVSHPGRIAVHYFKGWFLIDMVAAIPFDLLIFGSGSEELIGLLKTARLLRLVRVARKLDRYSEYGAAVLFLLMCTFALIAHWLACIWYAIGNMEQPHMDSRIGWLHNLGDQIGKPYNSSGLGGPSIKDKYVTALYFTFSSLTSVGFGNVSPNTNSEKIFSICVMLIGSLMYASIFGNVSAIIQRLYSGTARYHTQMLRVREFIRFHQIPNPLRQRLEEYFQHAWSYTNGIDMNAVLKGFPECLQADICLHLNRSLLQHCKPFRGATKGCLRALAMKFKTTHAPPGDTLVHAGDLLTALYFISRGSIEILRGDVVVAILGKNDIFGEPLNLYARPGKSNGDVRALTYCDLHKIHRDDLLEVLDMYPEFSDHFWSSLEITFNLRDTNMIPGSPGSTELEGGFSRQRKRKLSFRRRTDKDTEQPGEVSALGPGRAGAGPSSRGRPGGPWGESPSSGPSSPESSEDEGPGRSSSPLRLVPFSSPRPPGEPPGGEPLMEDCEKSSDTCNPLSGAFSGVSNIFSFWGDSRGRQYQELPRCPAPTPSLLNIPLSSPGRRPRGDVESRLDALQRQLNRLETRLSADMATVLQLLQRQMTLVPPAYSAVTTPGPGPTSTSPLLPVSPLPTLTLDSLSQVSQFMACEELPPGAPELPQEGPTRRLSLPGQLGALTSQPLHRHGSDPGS
Sequence of Histamine H3 receptor (Homo sapiens, UniProt Q9Y5N1) (Q9Y5N1 whole entry): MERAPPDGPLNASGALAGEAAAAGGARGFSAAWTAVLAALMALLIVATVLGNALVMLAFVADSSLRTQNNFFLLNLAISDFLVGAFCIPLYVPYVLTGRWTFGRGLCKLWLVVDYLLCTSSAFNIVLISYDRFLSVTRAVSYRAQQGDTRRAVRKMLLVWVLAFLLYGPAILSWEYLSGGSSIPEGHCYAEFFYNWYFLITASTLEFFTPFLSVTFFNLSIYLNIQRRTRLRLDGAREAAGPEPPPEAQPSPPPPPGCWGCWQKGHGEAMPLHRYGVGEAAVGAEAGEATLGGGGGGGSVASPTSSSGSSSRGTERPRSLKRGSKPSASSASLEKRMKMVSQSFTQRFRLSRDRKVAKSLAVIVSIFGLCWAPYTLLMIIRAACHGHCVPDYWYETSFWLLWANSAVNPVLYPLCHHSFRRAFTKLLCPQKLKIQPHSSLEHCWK
T3 sequence (P10635 whole entry): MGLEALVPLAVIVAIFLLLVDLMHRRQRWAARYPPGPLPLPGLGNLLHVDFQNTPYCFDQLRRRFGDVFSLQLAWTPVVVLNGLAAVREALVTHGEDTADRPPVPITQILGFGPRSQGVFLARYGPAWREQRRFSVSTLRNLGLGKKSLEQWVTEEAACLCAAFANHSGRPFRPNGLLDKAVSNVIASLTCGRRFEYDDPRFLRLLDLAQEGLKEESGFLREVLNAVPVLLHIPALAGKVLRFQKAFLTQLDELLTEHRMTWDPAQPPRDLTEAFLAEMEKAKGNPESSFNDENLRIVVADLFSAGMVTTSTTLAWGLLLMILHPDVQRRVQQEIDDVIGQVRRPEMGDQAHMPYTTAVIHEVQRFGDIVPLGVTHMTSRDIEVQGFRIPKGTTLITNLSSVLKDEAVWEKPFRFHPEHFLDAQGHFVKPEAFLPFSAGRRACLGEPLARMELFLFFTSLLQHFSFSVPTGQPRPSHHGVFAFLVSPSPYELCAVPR
T1 sequence (P11712 whole entry): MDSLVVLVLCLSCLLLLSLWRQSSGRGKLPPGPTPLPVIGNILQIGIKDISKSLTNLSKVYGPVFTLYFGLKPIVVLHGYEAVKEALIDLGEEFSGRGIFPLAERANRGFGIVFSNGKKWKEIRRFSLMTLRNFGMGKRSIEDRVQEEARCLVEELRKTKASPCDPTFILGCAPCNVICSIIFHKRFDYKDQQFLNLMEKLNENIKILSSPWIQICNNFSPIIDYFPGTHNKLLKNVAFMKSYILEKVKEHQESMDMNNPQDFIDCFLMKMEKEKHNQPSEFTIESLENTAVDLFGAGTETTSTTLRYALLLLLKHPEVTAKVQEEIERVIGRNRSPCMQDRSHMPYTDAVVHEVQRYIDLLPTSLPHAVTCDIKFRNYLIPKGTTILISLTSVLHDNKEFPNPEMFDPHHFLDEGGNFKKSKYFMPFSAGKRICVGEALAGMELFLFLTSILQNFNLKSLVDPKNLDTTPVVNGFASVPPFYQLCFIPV
Sequence of Histamine H3 receptor (Mus musculus, UniProt P58406) (P58406 whole entry): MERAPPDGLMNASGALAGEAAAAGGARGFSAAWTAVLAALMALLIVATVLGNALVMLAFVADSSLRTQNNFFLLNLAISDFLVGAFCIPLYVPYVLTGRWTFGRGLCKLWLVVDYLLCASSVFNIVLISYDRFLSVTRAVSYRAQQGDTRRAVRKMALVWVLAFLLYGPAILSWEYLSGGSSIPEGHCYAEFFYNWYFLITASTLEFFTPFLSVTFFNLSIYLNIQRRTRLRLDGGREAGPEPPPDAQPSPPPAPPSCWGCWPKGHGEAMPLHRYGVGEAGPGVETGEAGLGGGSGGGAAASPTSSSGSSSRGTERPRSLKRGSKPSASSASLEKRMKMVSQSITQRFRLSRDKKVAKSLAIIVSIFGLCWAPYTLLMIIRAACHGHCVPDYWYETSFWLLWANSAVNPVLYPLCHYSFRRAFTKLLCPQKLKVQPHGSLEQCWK

| SMILES | Ki [1] [nM] | Ki [2] [nM] | further results |
| --- | --- | --- | --- |
| c1ccc(C2CCCN(c3nnc(N4CCC(N5CCCCC5)CC4)s3)C2)cc1 (stereo unspecified) | 75 | 110 |  |
| C1=C(c2ccccn2)CCCN1c1nnc(N2CCC(N3CCCCC3)CC2)s1 | 3 | 5 | Activity [3]: 85%; inhibition at 10 µM [4]: 54%; Cmax [5]: 1470 ng/mL; IC50 [6]: > 20000 nM; IC50 [7]: > 20000 nM; IC50 [8]: > 20000 nM; IC50 [9]: > 20000 nM; concentration at 4 h [10]: 1040 ng/g; INH [11]: > 20 µM; IC50 [12]: > 20000 nM |
| COC1CCCN(c2nnc(N3CCC(N4CCCCC4)CC3)s2)C1 (stereo unspecified) | 37 | 46 |  |
| FC1(F)CCN(c2nnc(N3CCC(N4CCCCC4)CC3)s2)C1 | 61 | 61 | AUC(0-t) at 6 h [13]: 545 ng·h/mL |
| c1ccc(C2CN(c3nnc(N4CCC(N5CCCCC5)CC4)s3)CCO2)nc1 (stereo in doubt; 5r) | 5 | 11 |  |
| FC1CCCN(c2nnc(N3CCC(N4CCCCC4)CC3)s2)C1 (stereo unspecified) | 66 | 56 |  |
| C1=C(c2ncccn2)CN(c2nnc(N3CCC(N4CCCCC4)CC3)s2)CC1 | 14 | 44 |  |
| c1ccc(C2CN(c3nnc(N4CCC(N5CCCCC5)CC4)s3)CCO2)nc1 (single isomer, unassigned; enantiomer 2) [listing 1 of 2 here] |  |  | Activity [14]: Dose-dependent effect |
| c1ccc(C2CN(c3nnc(N4CCC(N5CCCCC5)CC4)s3)CCO2)nc1 (single isomer, unassigned; enantiomer 2) [listing 2 of 2 here] | 3 | 4 | Activity [3]: 74%; Activity [15]: 104.5 mg/dL; inhibition at 10 µM [4]: 26%; Cmax [5]: 1500 ng/mL; Kp [16]: 0.016; IC50 [6]: > 20000 nM; IC50 [7]: > 20000 nM; IC50 [8]: > 20000 nM; IC50 [9]: > 20000 nM; concentration at 4 h [10]: 24 ng/g; INH [11]: > 20 µM; IC50 [12]: > 20000 nM |
| O=C1N(c2ccccc2)CCCN1c1nnc(N2CCC(N3CCCCC3)CC2)s1 | 30 | 32 |  |
| OC1CCCN(c2nnc(N3CCC(N4CCCCC4)CC3)s2)C1 (stereo unspecified) | 46 | 68 |  |
| O=C1N(c2nnc(N3CCC(N4CCCCC4)CC3)s2)CCN1C1CCCC1 | 34 | 53 |  |
| c1ccc(C2CN(c3nnc(N4CCC(N5CCCCC5)CC4)s3)CCO2)nc1 (stereo in doubt; 5t) | 34 | 67 |  |
| O=C(Nc1nnc(N2CCC(N3CCCCC3)CC2)s1)NC1CCCC1 |  | 47 |  |
| OC1(c2ncccn2)CCCN(c2nnc(N3CCC(N4CCCCC4)CC3)s2)C1 (stereo unspecified) | 67 | 77 |  |
| OC1(c2ccccn2)CCCN(c2nnc(N3CCC(N4CCCCC4)CC3)s2)C1 (stereo unspecified) | 53 | 55 |  |
| FC1(F)CCN(c2nnc(N3CCC(N4CCCCC4)CC3)s2)CC1 | 15 | 18 | AUC(0-t) at 6 h [13]: 2490 ng·h/mL |
| c1cnc(C2CN(c3nnc(N4CCC(N5CCCCC5)CC4)s3)CCO2)cn1 (stereo unspecified) | 8 | 16 |  |
| COC1(c2ccccn2)CCCN(c2nnc(N3CCC(N4CCCCC4)CC3)s2)C1 (stereo unspecified) | 11 | 54 |  |
| C1=C(c2ccccn2)CN(c2nnc(N3CCC(N4CCCCC4)CC3)s2)CC1 | 12 | 49 |  |
| FC1(c2ccccn2)CCCN(c2nnc(N3CCC(N4CCCCC4)CC3)s2)C1 (stereo unspecified) | 4 | 7 | Activity [3]: 92%; Activity [15]: 67.91 mg/dL; inhibition at 10 µM [4]: 16%; Cmax [5]: 2970 ng/mL; Kp [16]: 0.227; IC50 [6]: > 20000 nM; IC50 [7]: > 20000 nM; IC50 [8]: > 20000 nM; IC50 [9]: > 20000 nM; concentration at 4 h [10]: 674 ng/g; INH [11]: > 20 µM; IC50 [12]: > 20000 nM |
| O=C1CCCCN1c1nnc(N2CCC(N3CCCCC3)CC2)s1 | 120 | 120 |  |
| CC1CN(c2nnc(N3CCC(N4CCCCC4)CC3)s2)CC(C)O1 (stereo unspecified) | 53 | 35 | AUC(0-t) at 6 h [13]: 4320 ng·h/mL |
